Reference: ChEMBL document CHEMBL5356937, “Dual FLT3/haspin kinase inhibitor based on 3H-pyrazolo[4,3-f]quinoline scaffold with activities against acute myeloid leukemia” (RSC Med Chem, 2023)
Activity calls are given as the source filed them. The calls are words filed in the database; no cut-off is given here.

What was measured:
[1] = target: T1, Serine/threonine-protein kinase haspin (Homo sapiens) (UniProt Q8TF76); assay: Inhibition of haspin (unknown origin) at 50 nM by ADP Glo kinase assay relative to control
T1 sequence (whole entry): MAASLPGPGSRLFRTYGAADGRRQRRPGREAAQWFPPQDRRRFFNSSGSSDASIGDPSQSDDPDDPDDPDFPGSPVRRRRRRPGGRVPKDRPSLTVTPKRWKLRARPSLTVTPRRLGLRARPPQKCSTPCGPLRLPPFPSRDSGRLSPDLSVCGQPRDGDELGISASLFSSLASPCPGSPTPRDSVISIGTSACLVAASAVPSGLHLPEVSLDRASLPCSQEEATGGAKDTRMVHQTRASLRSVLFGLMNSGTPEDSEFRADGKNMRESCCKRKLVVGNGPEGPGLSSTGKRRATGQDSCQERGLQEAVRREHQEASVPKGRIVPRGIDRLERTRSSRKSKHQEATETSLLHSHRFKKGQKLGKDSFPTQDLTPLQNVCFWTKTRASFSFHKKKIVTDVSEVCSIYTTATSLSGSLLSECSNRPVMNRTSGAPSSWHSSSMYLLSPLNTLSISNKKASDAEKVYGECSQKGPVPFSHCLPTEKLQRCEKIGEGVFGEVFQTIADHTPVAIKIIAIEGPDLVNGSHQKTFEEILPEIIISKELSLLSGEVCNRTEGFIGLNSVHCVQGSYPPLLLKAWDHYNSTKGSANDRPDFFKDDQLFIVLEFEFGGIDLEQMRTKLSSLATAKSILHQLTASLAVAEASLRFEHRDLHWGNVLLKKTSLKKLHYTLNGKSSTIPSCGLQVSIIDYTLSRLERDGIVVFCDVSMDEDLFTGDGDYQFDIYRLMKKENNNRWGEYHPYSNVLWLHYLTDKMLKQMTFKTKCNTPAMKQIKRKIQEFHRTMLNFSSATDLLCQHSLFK
How it was run: (§1)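 In-house ADP-Glo assay: 9 ng/µL kinase, 10 µM ATP, 20 µM peptide substrate, 50 nM inhibitor in 25 mM MOPS pH 7.2, 12.5 mM β-glycerophosphate, 25 mM MgCl2, 2 mM EDTA, 0.2 mM DTT, 40 µg/mL BSA. Incubated 3 h, quenched with GLO reagent 40 min, detection reagent 1 h, luminescence read. Percent inhibition, mean of triplicates.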

MOLM-14 [2] = assay: Anticancer activity against human MOLM-14 cells assessed as cell growth inhibition at 50 nM incubated for 72 hrs by CellTiter-Blue Cell Viability Assay relative to control; format: functional
How it was run: (§2)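 Cells plated at 5000/well in RPMI with 10% FBS and penicillin-streptomycin, incubated 24 h at 37 °C, 5% CO2, then exposed to 50 nM compound for 72 h. Viability read by CellTiter-Blue, absorbance at 570 nm 3 h after addition; vehicle and cell-free controls included. Percent growth inhibition given as mean of triplicates.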

[3] = target: Receptor-type tyrosine-protein kinase FLT3 (Homo sapiens) (UniProt P36888); assay: Inhibition of FLT3 (unknown origin) at 50 nM by ADP Glo kinase assay relative to control; how it was run: as §1
MV4-11 [4] = assay: Anticancer activity against human MV4-11 cells assessed as cell growth inhibition at 50 nM incubated for 72 hrs by CellTiter-Blue Cell Viability Assay relative to control; format: functional; how it was run: as §2
[5] = target: Receptor-type tyrosine-protein kinase FLT3 (Homo sapiens, UniProt P36888, ITD); assay: Inhibition of FLT3 ITD mutant (unknown origin)
[6] = target: Receptor-type tyrosine-protein kinase FLT3 (Homo sapiens, UniProt P36888, D835Y); assay: Inhibition of FLT3 D835Y mutant (unknown origin)
[7] = target: Receptor-type tyrosine-protein kinase FLT3 (Homo sapiens) (UniProt P36888); assay: Inhibition of FLT3 in human MOLM-14 cells assessed as reduction in phosphorylation of FLT3 at 5 to 100 nM incubated for 2 hrs by immunoblotting; format: cell-based; details: dose 5-100 nM
How it was run: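 MOLM-14 cells exposed to compound at 5, 20 or 100 nM for 2 h, lysed, protein normalized to BSA standard; SDS-PAGE, nitrocellulose transfer, overnight primary antibody, 2 h peroxidase secondary, chemiluminescent detection by CCD. Phospho-FLT3 bands normalized to actin; means of triplicates, SD.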

MV4-11 [8] = assay: Anticancer activity against human MV4-11 cells assessed as reduction in cell proliferation incubated for 72 hrs CellTiter-Blue Cell Viability Assay; format: functional
How it was run: (§3)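 Cells grown in RPMI + 10% FBS + penicillin-streptomycin, seeded 5000 per well, left 24 h at 37 °C, 5% CO2, then given graded compound concentrations for 72 h. CellTiter-Blue viability read as absorbance at 570 nm after 3 h; vehicle and cell-free controls. Nonlinear regression gave GI50; points are means of triplicates, confirmed by two scientists on separate days.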

[9] = target: T1, Serine/threonine-protein kinase haspin (Homo sapiens); assay: Inhibition of haspin in human MOLM-14 cells assessed as reduction in histone H3 phosphorylation at Thr3 at 20 nM incubated for 24 hrs by immunoblotting analysis
MOLM-14 [10] = assay: Anticancer activity against human MOLM-14 cells expressing FLT3 D835Y mutant assessed as reduction in cell proliferation incubated for 72 hrs CellTiter-Blue Cell Viability Assay; format: functional; how it was run: as §3
MOLM-14 [11] = assay: Anticancer activity against human MOLM-14 cells assessed as reduction in cell proliferation incubated for 72 hrs CellTiter-Blue Cell Viability Assay; format: functional; how it was run: as §3
DNA = assay: Binding affinity to DNA (unknown origin) assessed as DNA intercalation; format: nucleic-acid assay; details: Homo sapiens
MOLM-14 [12] = assay: Anticancer activity against human MOLM-14 cells expressing FLT3 F691L mutant assessed as reduction in cell proliferation incubated for 72 hrs CellTiter-Blue Cell Viability Assay; format: functional; how it was run: as §3

| SMILES | inhibition [1] [%] | Activity (MOLM-14 [2]) [%] | inhibition [3] [%] | Activity (MV4-11 [4]) [%] | other results |
| --- | --- | --- | --- | --- | --- |
| O=C(NCc1nnn[nH]1)c1ccc(-c2nc3ccc4[nH]ncc4c3c3c2CCCC3)cc1 | 57 | 50 | 51 | 41 |  |
| O=C(NCc1nccs1)c1ccc(-c2nc3ccc4[nH]ncc4c3c3c2CCCC3)cc1 | 68 | 55 | 53 | 60 |  |
| Cn1ccnc1CNC(=O)c1ccc(-c2nc3ccc4[nH]ncc4c3c3c2CCCC3)cc1 | 26 | 21 | 14 | 25 |  |
| FC(F)(F)c1n[nH]cc1-c1nc2ccc3[nH]ncc3c2c2c1CCCC2 | 39 | 90 | 81 | 92 |  |
| O=C(NCCc1ncc[nH]1)c1ccc(-c2nc3ccc4[nH]ncc4c3c3c2CCCC3)cc1 | 78 | 73 | 71 | 69 |  |
| O=C(NCc1cc[nH]c1)c1ccc(-c2nc3ccc4[nH]ncc4c3c3c2CCCC3)cc1 | 41 | 39 | 46 | 28 |  |
| O=C(NCc1ncc[nH]1)c1ccc(-c2nc3ccc4[nH]ncc4c3c3c2CCCC3)cc1 | 77 | 84 | 76 | 80 |  |
| O=C(NCc1nnc[nH]1)c1ccc(-c2nc3ccc4[nH]ncc4c3c3c2CCCC3)cc1 | 57 | 48 | 49 | 52 |  |
| O=C(NCc1c[nH]cn1)c1ccc(-c2nc3ccc4[nH]ncc4c3c3c2CCCC3)cc1 | 54 | 67 | 49 | 62 |  |
| O=C(NCc1ncc[nH]1)c1ccc(-c2nc3ccc4[nH]ncc4c3c3c2CCCC3)c(F)c1 | 53 | 87 | 88 | 79 |  |
| O=C(NCc1ncc[nH]1)c1ccc(-c2nc3ccc4[nH]ncc4c3c3c2CCCC3)cc1F | 76 | 80 | 85 | 82 |  |
| Cc1c[nH]c(CNC(=O)c2ccc(-c3nc4ccc5[nH]ncc5c4c4c3CCCC4)cc2)n1 | 97 | 96 | 94 | 94 | IC50 [5]: 0.121 nM; IC50 [6]: 0.024 nM; Activity [7]: Active; GI50 (MV4-11 [8]): 8.9 nM; inhibition [9]: Active; GI50 (MOLM-14 [10]): 4.3 nM; GI50 (MOLM-14 [11]): 22.4 nM; Activity (DNA): inactive; GI50 (MOLM-14 [12]): 2.2 nM |
| CCc1nc(C(N)=O)c(Nc2ccc(N3CCC(N4CCN(C)CC4)CC3)c(OC)c2)nc1NC1CCOCC1 [GILTERITINIB] | 11 | 87 | 93 | 91 | inhibition [9]: inactive |
| O=C(NCCn1ccnc1)c1ccc(-c2nc3ccc4[nH]ncc4c3c3c2CCCC3)cc1 | 33 | 42 | 31 | 35 |  |
| O=C1c2c(O)ccc(O)c2C(=O)c2c(NCCNCCO)ccc(NCCNCCO)c21 |  |  |  |  | Activity (DNA): Active |
